{"source": "paper PMC7214649", "about": "(Clinical and Translational Science, 2020)", "key": {"P-gp [1]": {"molecular_target": "T1, P-gp (Homo sapiens, UniProt P08183)", "T1 sequence (P08183 whole entry)": "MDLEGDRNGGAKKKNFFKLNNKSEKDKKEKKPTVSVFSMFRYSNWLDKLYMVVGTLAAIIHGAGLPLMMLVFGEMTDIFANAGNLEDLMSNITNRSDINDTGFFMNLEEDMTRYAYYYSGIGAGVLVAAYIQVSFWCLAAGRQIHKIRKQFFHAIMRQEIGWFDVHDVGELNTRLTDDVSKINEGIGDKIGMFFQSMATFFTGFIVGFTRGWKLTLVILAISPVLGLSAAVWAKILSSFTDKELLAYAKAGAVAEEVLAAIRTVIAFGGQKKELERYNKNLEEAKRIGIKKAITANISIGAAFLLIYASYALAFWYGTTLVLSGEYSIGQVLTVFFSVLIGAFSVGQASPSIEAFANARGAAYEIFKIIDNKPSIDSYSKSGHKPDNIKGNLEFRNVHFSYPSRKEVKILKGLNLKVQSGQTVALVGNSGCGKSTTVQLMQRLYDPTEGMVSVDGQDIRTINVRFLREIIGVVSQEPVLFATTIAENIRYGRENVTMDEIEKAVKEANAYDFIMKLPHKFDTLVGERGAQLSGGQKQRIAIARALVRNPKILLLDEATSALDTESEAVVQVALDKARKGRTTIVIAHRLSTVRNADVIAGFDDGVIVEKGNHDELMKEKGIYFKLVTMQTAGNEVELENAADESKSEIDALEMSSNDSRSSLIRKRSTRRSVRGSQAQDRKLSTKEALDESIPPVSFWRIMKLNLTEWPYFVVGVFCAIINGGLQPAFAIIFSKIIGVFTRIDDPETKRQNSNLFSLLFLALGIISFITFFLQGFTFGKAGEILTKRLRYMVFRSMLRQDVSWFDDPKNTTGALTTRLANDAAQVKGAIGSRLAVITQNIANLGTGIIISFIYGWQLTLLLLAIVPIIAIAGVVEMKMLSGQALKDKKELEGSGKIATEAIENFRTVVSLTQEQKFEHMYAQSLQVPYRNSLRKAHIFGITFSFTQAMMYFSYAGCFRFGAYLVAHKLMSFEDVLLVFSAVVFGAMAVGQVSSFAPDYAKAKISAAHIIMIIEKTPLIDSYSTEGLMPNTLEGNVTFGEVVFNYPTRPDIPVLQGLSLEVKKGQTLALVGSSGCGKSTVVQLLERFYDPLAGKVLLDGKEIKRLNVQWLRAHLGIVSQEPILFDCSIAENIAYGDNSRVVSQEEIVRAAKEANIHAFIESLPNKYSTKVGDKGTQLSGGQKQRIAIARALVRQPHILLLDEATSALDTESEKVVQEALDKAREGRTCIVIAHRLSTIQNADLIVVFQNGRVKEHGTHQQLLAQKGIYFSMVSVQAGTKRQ", "assay_type": "in vivo"}, "[2]": {"assay_type": "in vivo, human"}, "[3]": {"conditions": "cited from earlier work"}, "P-gp [4]": {"molecular_target": "T1, P-gp", "conditions": "single dose venetoclax 100 mg, female healthy volunteers; cited from earlier work"}, "[5]": {"assay_type": "in vivo, human", "remark": "listed apart in the source"}, "[6]": {"conditions": "fed conditions; cited from earlier work"}, "CYP3A": {"test_system": "CYP3A", "assay": "Ritonavir-venetoclax drug interaction study, observed exposure ratios", "assay_type": "in vivo, human", "method_in_brief": "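20 female subjects, […], all drugs given orally; serial blood sampling for plasma levels of both the test compound and the CYP3A inhibitor. Validated assays had LLOQ 2.11 ng/mL (test compound) and 9.73 ng/mL (inhibitor), bias -4.7% to 7.1%, and CV 1.6% to 9.6%. Ratio is Cmax or AUC on coadministration over dosing alone; AUC96 runs 0–96 h postdose.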"}, "[7]": {"conditions": "Cohort 1: venetoclax 10 mg with single dose ritonavir 50 mg vs venetoclax alone, period 1 day 1 vs period 2 day 1"}, "[8]": {"conditions": "Cohort 2: venetoclax 10 mg with single dose ritonavir 100 mg vs venetoclax alone, period 1 day 1 vs period 2 day 1"}, "[9]": {"conditions": "Cohort 3: venetoclax 10 mg with ritonavir 50 mg q.d. for 11 days vs venetoclax alone, multiple-dose effect, period 1 day 1 vs period 2 day 11"}}, "note": "Like-named read-outs stand apart in the source and are kept apart here."}
{"smiles": "C[C@H]1O[C@@H](O[C@H]2[C@@H](O)C[C@H](O[C@H]3[C@@H](O)C[C@H](O[C@H]4CC[C@@]5(C)[C@H](CC[C@@H]6[C@@H]5C[C@@H](O)[C@]5(C)[C@@H](C7=CC(=O)OC7)CC[C@]65O)C4)O[C@@H]3C)O[C@@H]2C)C[C@H](O)[C@@H]1O", "note": "[digoxin]", "values": [{"measurement": "increase of digoxin bioavailability", "setting": "P-gp [1]; with venetoclax", "value": 8, "unit": "%"}, {"measurement": "CL BSV (between subject variability)", "setting": "[2]; VEN-DIG model", "value": 12.3, "unit": "%CV"}, {"measurement": "V2 BSV (between subject variability)", "setting": "[2]; VEN-DIG model", "value": 28.9, "unit": "%CV"}, {"measurement": "ALAG (absorption lag time)", "setting": "[2]; VEN-DIG model final estimate", "value": 0.536, "unit": "h"}, {"measurement": "Fe (fraction of administered drug excreted into the urine)", "setting": "[2]; VEN-DIG model final estimate", "value": 0.438, "unit": "%"}, {"measurement": "Ka (first-order absorption rate constant)", "setting": "[2]; VEN-DIG model final estimate", "value": 0.777, "unit": "h⁻¹"}, {"measurement": "V2 (volume of central compartment)", "setting": "[2]; VEN-DIG model final estimate", "value": 150, "unit": "L"}, {"measurement": "V3 (volume of peripheral compartment)", "setting": "[2]; VEN-DIG model final estimate", "value": 592, "unit": "L"}, {"measurement": "clearance", "setting": "[2]; female, human, plasma, oral", "value": 262, "unit": "mL/min"}, {"measurement": "absolute bioavailability", "setting": "[3]", "value": "~ 80%"}, {"measurement": "changes in digoxin half-life or renal clearance", "setting": "P-gp [4]", "value": "no changes"}, {"measurement": "increase in digoxin AUC", "setting": "P-gp [4]", "value": 9, "unit": "%"}, {"measurement": "increase in digoxin Cmax", "setting": "P-gp [4]", "value": 35, "unit": "%"}]}
{"smiles": "CC(C)c1nc(CN(C)C(=O)N[C@H](C(=O)N[C@@H](Cc2ccccc2)C[C@H](O)[C@H](Cc2ccccc2)NC(=O)OCc2cncs2)C(C)C)cs1", "note": "[ritonavir]", "values": [{"measurement": "CL BSV (between subject variability)", "setting": "[5]; RTV-VEN model", "value": 17.9, "unit": "%CV"}, {"measurement": "V2 BSV (between subject variability)", "setting": "[5]; RTV-VEN model", "value": 54.7, "unit": "%CV"}, {"measurement": "V2 (volume of central compartment)", "setting": "[5]; RTV-VEN model final estimate", "value": 30.7, "unit": "L"}, {"measurement": "Ka (absorption rate constant)", "setting": "[5]; RTV-VEN model final estimate, first-order absorption", "value": 1.17, "unit": "day⁻¹"}]}
{"smiles": "CC1(C)CCC(CN2CCN(c3ccc(C(=O)NS(=O)(=O)c4ccc(NCC5CCOCC5)c([N+](=O)[O-])c4)c(Oc4cnc5[nH]ccc5c4)c3)CC2)=C(c2ccc(Cl)cc2)C1", "note": "[venetoclax, Venetoclax]", "values": [{"measurement": "CL BSV (between subject variability)", "setting": "[5]; RTV-VEN model", "value": 32.6, "unit": "%CV"}, {"measurement": "T50 BSV (between subject variability)", "setting": "[5]; RTV-VEN model", "value": 26.1, "unit": "%CV"}, {"measurement": "V2 BSV (between subject variability)", "setting": "[5]; RTV-VEN model", "value": 64, "unit": "%CV"}, {"measurement": "V2 (volume of central compartment)", "setting": "[5]; RTV-VEN model final estimate", "value": 26.8, "unit": "L"}, {"measurement": "V3 (volume of peripheral compartment)", "setting": "[5]; RTV-VEN model final estimate", "value": 83.5, "unit": "L"}, {"measurement": "Kamax (maximum absorption rate constant)", "setting": "[5]; RTV-VEN model final estimate, time-dependent absorption", "value": 4.76, "unit": "day⁻¹"}, {"measurement": "γ (shape factor)", "setting": "[5]; RTV-VEN model, fixed, estimated value from venetoclax combined data", "value": "5 (fixed ^*)"}, {"measurement": "IC50", "setting": "P-gp [1]", "value": 377, "unit": "nM"}, {"measurement": "CL BSV (between subject variability)", "setting": "[2]; VEN-DIG model", "value": 22, "unit": "%CV"}, {"measurement": "ALAG (absorption lag time)", "setting": "[2]; VEN-DIG model final estimate", "value": 1.72, "unit": "h"}, {"measurement": "Ka (first-order absorption rate constant)", "setting": "[2]; VEN-DIG model final estimate", "value": 0.209, "unit": "h⁻¹"}, {"measurement": "V2 (volume of central compartment)", "setting": "[2]; VEN-DIG model final estimate", "value": 19.1, "unit": "L"}, {"measurement": "V3 (volume of peripheral compartment)", "setting": "[2]; VEN-DIG model final estimate", "value": 25.4, "unit": "L"}, {"measurement": "half-life", "setting": "[6]", "value": "~ 15 hours"}, {"measurement": "AUCinf ratio, Observed Central value", "setting": "CYP3A; [7]", "value": 6.1}, {"measurement": "Cmax ratio, Observed Central value", "setting": "CYP3A; [7]", "value": 2.4}, {"measurement": "AUCinf ratio, Observed Central value", "setting": "CYP3A; [8]", "value": 8.1}, {"measurement": "Cmax ratio, Observed Central value", "setting": "CYP3A; [8]", "value": 2.3}, {"measurement": "AUC96 ratio, Observed Central value", "setting": "CYP3A; [9]", "value": 7.9}, {"measurement": "Cmax ratio, Observed Central value", "setting": "CYP3A; [9]", "value": 2.4}]}
